Measurements from different studies.
Lines come from different studies, so protocols differ.
SLC2A9: Solute carrier family 2, facilitated glucose transporter member 9 (SLC2A9, Homo sapiens, UniProt Q9NRM0)

SMILES | target | read-out | action | method | notes | endpoint | value
Nc1ncnc2c1ncn2[C@@H]1O[C@H](COP(=O)(O)CP(=O)(O)OP(=O)(O)O)[C@@H](O)[C@H]1O | P2X purinoceptor 1 (P2RX1, Homo sapiens, UniProt P51575) | binding |  | radioligand |  | Kd | 0.043 µM
Nc1ncnc2c1ncn2[C@@H]1O[C@H](CO)[C@@H](O)[C@H]1O | SLC2A9 | transporter uptake | inhibitor | radiometric | oocytes | IC50 | > 4000 µM
O=C(c1ccc(OCCN2CCCCC2)cc1)c1c(-c2ccc(O)cc2)sc2cc(O)ccc12 | Protein disulfide-isomerase (P4HB, Homo sapiens, UniProt P07237) | binding |  | SPR |  | Kd | 0.0297 µM
O=C(C=Cc1ccccc1)Nc1cc(-c2ccnc(N3CCC(O)CC3)c2)ccn1 | Nuclear receptor subfamily 4immunitygroup A member 1 (NR4A1, Homo sapiens, UniProt P22736) | binding |  | SPR |  | Kd | 0.121 µM
N=c1c[n+](N2CCOCC2)[n-]o1 | NAD-dependent protein deacetylase sirtuin-1 (SIRT1, Homo sapiens, UniProt Q96EB6) | enzyme activity | inhibitor |  |  | IC50 | 7 µM
CCCCCCCc1cc(O)cc(=O)o1 | Aldo-keto reductase family 1 member C3 (AKR1C3, Homo sapiens, UniProt P42330) | enzyme activity | inhibitor |  |  | IC50 | 10.6 µM
COc1ccc(C[C@H]2COC(=O)[C@@H]2Cc2ccc(OCC(=O)Nc3ccc(C(=O)Nc4ccccc4N)cc3)c(OC)c2)cc1OC | Histone deacetylase 4 (HDAC4, Homo sapiens, UniProt P56524) | enzyme activity | inhibitor |  |  | IC50 | > 10 µM
Cn1c(=O)c2c(ncn2C)n(C)c1=O | SLC2A9 | transporter uptake | inhibitor | radiometric | oocytes | IC50 | > 1000 µM
N[C@@H](Cc1ccccc1)C(=O)O | Alkaline phosphatase, placental type (Homo sapiens, UniProt P05187) | enzyme activity | inhibitor |  |  | IC50 | 82.6 µM
CCOC(=O)/C=C/C(=O)[C@H](CC(C)C)NC(=O)[C@H](Cc1ccccc1)NC(=O)[C@H](Cc1ccccc1)N=[N+]=[N-] (mixture of isomers) | Procathepsin L (CTSL, Homo sapiens, UniProt P07711) | enzyme activity | inhibitor |  |  | IC50 | 0.13 µM
Cc1ccc2oc(=O)cc(NCCO)c2c1 | Alpha-1B adrenergic receptor (Adra1b, Rattus norvegicus, UniProt P15823) | calcium signal | antagonist |  |  | IC50 | 178 µM
O=C1CCc2ccccc2O1 | cah (Neisseria gonorrhoeae, UniProt Q50940) | enzyme activity | inhibitor | stopped-flow |  | Ki | 25.8 µM
